Measured values: the EternaBench riboswitch data

System: MS2 coat protein
Experiment: apparent Kd, MS2 coat protein; higher = weaker binding; RNA-MaP array; FMN 200 µM where present
How it was run: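 Binding was read on Illumina sequencing-chip clusters where stalled E. coli RNA polymerase had transcribed each design. A titration of SNAP-549-labelled MS2 coat protein began at 0.7 or 1.5 nM and doubled to 3 µM, once without ligand and once with constant ligand, in 100 mM Tris-HCl pH 7.5, 80 mM KCl, 4 mM MgCl2, BSA, DTT, yeast tRNA and Tween-20. The apparent Kd is the median of filtered per-cluster binding-curve fits, based on green signal normalised to red-channel RNA signal and control-cluster median Fmax.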

[1] = designed as: ON switch for flavin mononucleotide, no ligand
[2] = ligand present: flavin mononucleotide, designed as: ON switch for flavin mononucleotide
[3] = designed as: OFF switch for flavin mononucleotide, no ligand
[4] = ligand present: flavin mononucleotide, designed as: OFF switch for flavin mononucleotide

Sequence	apparent Kd [1]	apparent Kd [2]	apparent Kd [3]	apparent Kd [4]
AUUUUACAUGAGGAUCACCCAUGUUUUGGUGGAUCAGGAUAUAGAUCGGAUGAGUUCUGGCUAGAAGGGAUAUAUA	93.6 nM	86.5 nM	–	–
CCCGUGUUAGGAUAUACGGCACACCCACCAGCGGGUGUAUAGUAGAAGGAACAUGAGGAUCACCCAUGUAUAAC	–	–	34.9 nM	51.4 nM
UUAUAUUUACAAGGAUAUCAAUUAUUUAUACUUCCUACAUGAGGAUCACCCAUGUUUUUAUAUUUUGAGAAGGUGUAAUGUCGG	38.5 nM	33.7 nM	–	–
AGAUUUGUACAUGAGGAUCACCCAUGUUAAUAGGUGUUUGUCAGAAGGCAUUAAUAGAGAUUUAAUGAGGAUAUGAUGUUACAA	49.3 nM	35.2 nM	–	–
CCGCAAAUGCAGGAUAUCGUAUCGGAUACGAUACGAGAAGGGCGUACAUGAGGAUCACCCAUGUGUCCUAGCGG	–	–	16.4 nM	23.3 nM
GGAAACUACGAGAAGGACAUGUGGUCCUUCAGUUACAUGAGGAUCACCCAUGUAGGAUAUCGUAGUUUCAGGAUCGUGAGAUCG	–	–	35.6 nM	9.39 nM
CGUGGUUGGGAGGAUAUGCACGUGAACGCUAUUGUAGAAGGUCCGACAUGAGGAUCACCCAUGUAGGUGUCACG	–	–	168 nM	147 nM
AUUAUGUUAGGAUAUGCUUAUGGUGGAUAGUCCGAUAUGAUGCAGAAGGGACAUGAGGAUCACCCAUGUACUGA	–	–	27.3 nM	29.5 nM
AAAUCUUACGAAGGAUAUACAAACAUGAGGAUCACCCAUGUGUGUUUCGUGUUACUGAAAUUCGGGUAGAAGGUCGUAGACAUA	–	–	27.7 nM	19.2 nM
ACAUGAGGAUCACCCAUGUGAUGAUCUCCCAUGUUAUAUUUCAGAAGGCUCGCGUGUUUGAUGAGAGAGGAUAUGGAAUAUACG	–	–	325 nM	272 nM
GCAUUUCAGUAAGGAUAUAUAAACAUGACGAUACAUGAGGAUCACCCAUGUGUAGAAGGUACUAAUACAUAUAAUGCAAUGGUC	–	–	26.6 nM	21.1 nM
GGCGAAGUAGGAUAUACAUGAGGAUCACCCAUGUAACCUGAUGGCGUAGGUCUUCUAUGUAGAAGGGCUACGCC	–	–	15.9 nM	16.9 nM
AAAAAGCGAGGAUAUACAUGAGGAUCACCCAUGUCAAACGGUAAGACCGCAGGAAACAGUAGAAGGCGCAAAAA	–	–	64.3 nM	89.6 nM
GUCUCCGCUCGAGGAUAUAGCUGCAUGUAGUGUCCUGAGGCACAUGAGGAUCACCCAUGUGUAGGCUAGAAGGCGACGGACACU	–	–	–	29.2 nM
UGCGUUUGAGGAUAUACGUAGAAUUAGAUUCAUGUAAAACUACAUGAGGAUCACCCAUGUAGAAGGCAAGCGCU	–	–	17.7 nM	79.4 nM
AGUGCGUAUGUGAGGAUAUGCUGGUCCUUGGAUCAGCAGAAGGCACAUGAGGAUCACCCAUGUGGUGUCGUACC	–	–	209 nM	36.4 nM
AUCAGCUCGUCAGGAUAUACAUCACUGCUUCGGCAGUGUAUUAAGAUCACAUGAGGAUCACCCAUGUAGAAGGGACGAGCUGAU	–	–	31.7 nM	310 nM
GACCGAUAGUCAGGAUAUGCAUGGUUAGUUGAUUACAUGAGGAUCACCCAUGUAGAAGGGACUUUGGCGAAAUCCGUGAUGCGU	–	–	44.1 nM	115 nM
UGUAAAAUUGAUCCUGCAAGUACAUGAGGAUCACCCAUGUGCUAGGAUAUCGCGCAGCUAAAGUCCGAGAAGGAGCACAAUGUA	–	–	32.3 nM	95.6 nM
AAAAAACAUGAGGAUCACCCAUGUCAGGAUAUCAUAAAAAAAAAAAAAAAAAAAAAAGUGAGAAGGGACAAAAA	–	–	91.7 nM	71.5 nM
GGACAUUUACAGAAGGGCAAUUUAUUUAUUGAUUAUUUAGUUCUGUUUUGCAGGAUAUGUAAUACAUGAGGAUCACCCAUGUCC	188 nM	74 nM	–	–
GCACGAAGCUAGAAGGGCGAUUUGCACAUGAGGAUCACCCAUGUCCAACGUAGGAUAUGGCUGGCGGGAACGCAAGGUGCGCGC	330 nM	37.3 nM	–	–
GCAUGCAUAGCGAUAUGAUCGAGAGAUCAUGUCGCUAAAUUUAGAAGGACAUGAGGAUCACCCAUGUAGGAUAUGGGAGCAUGG	76 nM	12.7 nM	–	–
UUACAUACAAAGUUACAUGAGGAUCACCCAUGUUUAUUGGGAAGAAGGGUAACAGUAUUACAUAUAUAGGAUAUUUCACAAUUG	333 nM	181 nM	–	–

Sequence	apparent Kd [1]	apparent Kd [2]	apparent Kd [3]	apparent Kd [4]
GAAGCGCUUGACAUGAGGAUCACCCAUGUUAGAUUGUUAUGUCAGGAUAUAGUCUAGAAACUAGACUAGAAGGGAUAUGCUUCU	300 nM	43.1 nM	–	–
CACUGCAAUGUAGGAUAUCGACUGGAAUACAGUCGAGAAGGACAUGAGGAUCACCCAUGUACUAAUAGUGAUAAUAAAGCAGUG	–	–	14.6 nM	54.1 nM
AUAUGAUAGAUAGGAUAUACAGUGGAUUUAUAAGUAGAAGGAUCAAGUGGGAAUUAUACAUGAGGAUCACCCAUGUUUUUGGAU	68.2 nM	45.8 nM	–	–
GAUUGACAAGGAUAUACAUGAGGAUCACCCAUGUGCUUCAGCUAGGAGACUAGCAUUGGUAGAAGGUGUUAAUC	–	–	20.3 nM	68.4 nM
UCCCGGUAAGAAGGAUAUACAUGAGGAUCACCCAUGUAUUAAACAUAUACUGGCCGUGGCCUUGUGUAGAAGGUCUGUCGGUCA	–	–	6.75 nM	5.97 nM
AUGCUUCACACAGGAUAUACAUGAGGAUCACCCAUGUGUCCAAAGUAGCUGACACGAGCUACGCGGUAGAAGGGUGUGAAGCAU	–	–	17.3 nM	54.3 nM
UUAAUUAACAAGAAGGCAUACAUGAGGAUCACCCAUGUUGUACAUGGAUAAUGAGGAUAUUGCUAAUACAUGAGGAUCACCCAU	–	–	36.5 nM	34.3 nM
GUAGUGCUCAUAGGAUAUCGGGAGCAACGUAGACAGGUUGCACAUGAGGAUCACCCAUGUAAAGUCGAGAAGGGUGAUCACGCC	599 nM	177 nM	–	–
UGGAUCAUCGGAGGAUAUCAUGUAAAUACAUGAGGAUCACCCAUGUCGUACGAGAGUACGGAGAUUGAGAAGGCCGAUGAUCCU	24.6 nM	15.4 nM	–	–
GCACGAGACUAAGGAUAUGGAGUGUCAACAUUAAACAUGAGGAUCACCCAUGUAAAGAGUACGAUUCAGAAGGUAGAGACGUGC	59.1 nM	22.8 nM	–	–
AGAUGACAAAGUCAUCUCGCUUUGACAUGAGGAUCACCCAUGUAGGAUAUAUUACUCAAAGAGUAAUAGAAGGACAUGUUUCUG	–	–	72.7 nM	163 nM
GAGUGACAUGAGGAUCACCCAUGUGAGGAUAUCGGACGGACCAAAUUAACAACAACCGCGAGAAGGCACAUCGG	–	–	146 nM	135 nM
AAGCGCUACAUGAGGAUCACCCAUGUUCCGAGGCAGAUUUCACAGGAUAUCCCAAUUGGCCCAAGGGAGAAGGGUGAUGGCCAA	79.1 nM	23.6 nM	–	–
GUACCUUAUGAGAAGGCGAUCAUGAAACAUGAUCGAGGAUAUCAUGUAAACAUGAGGAUCACCCAUGUAUGGGUAUUAUGGUAU	43.9 nM	11.3 nM	–	–
GGAAAACAUGAGGAUCACCCAUGUGAGGAUAUCGAUGUCCAAAAACCCGUGCGGGACUCGAGAAGGCACUUGGA	–	–	43.1 nM	57 nM
AAGGAUAGAGGAUAUAUAUAGAUACAGAUUCAUGUAGAACUACAUGAGGAUCACCCAUGUAGAAGGCUAUCCUA	–	–	15.7 nM	60.4 nM
GAUUAUAAGUAAGGAUAUGUAUAUGAAACAUAUACAGAAGGUACAUGAGGAUCACCCAUGUUCUUGCAGCGCGAAUAUGUAAUC	–	–	18.9 nM	27.7 nM
UGACUGAAGCAAGGAUAUUGUAAAGUUAUCGUACAAGAAGGUGCUGUUUAUGUCUCUUUACAUGAGGAUCACCCAUGUUUUUAU	32.8 nM	24.6 nM	–	–
ACAUUUAUAUCAGGAUAUACAAUACAAUGAUUAGUAGAAGGGAUUAUUACAUGAGGAUCACCCAUGUCAUGUGUCAUAAUAACC	–	–	27.6 nM	24.1 nM
CUGGUUGUCGUAGGAUAUGUAGGAUAUUCCUACAUGAGGAUCACCCAUGUUCGCAUGGAAGAAGGACAGAAGGACGAUGACCAU	1020 nM	9.16 nM	–	–
ACAUGAGGAUCACCCAUGUGGAGUGAAGAAGGUGGUUACUUAUGACUCUCCCAUGUACAUAGGACUGAGGAUAUUCUAAUAAUU	88.5 nM	81.7 nM	–	–
AAAAAGUCAGGAUAUGCGAAGGCGUCUGAUAGACGAGGCUAGCAGAAGGGACAUGAGGAUCACCCAUGUGGAAA	–	–	79.4 nM	135 nM
ACAUGAGGAUCACCCAUGUGAACAUAGGAUAUUGGUGAUCAGGCAUGUUAUACAGGAUAUGUCUGCGAGAAGGAUGCACGUUGC	567 nM	341 nM	–	–
UCUCUGCGAGGAUAUACGUGCGCGCGCGCGCGCGCGCGCGUACAUGAGGAUCACCCAUGUAGAAGGCGCUCUGC	–	–	30.8 nM	28.2 nM
